Measured values from article PMC5965259 (Journal of medicinal chemistry, 2018).

Key:
[1] = tested on: bloodstream form T. brucei Lister 427; experiment: ATP–bioluminescence-based bloodstream form T. brucei cell viability assay; conditions: Trypanosoma brucei, 48 h, read-out: Tb427 EC50
[2] = tested on: prozyme protein levels in T. brucei cells; experiment: Western blot analysis of prozyme levels in treated T. brucei cells; type: cell-based; conditions: 24 h treatment at 1.5 × EC50
[3] = tested on: T. brucei AdoMetDC/prozyme; experiment: biochemical; conditions: pH 7.2; human vs T. brucei AdoMetDC
[4] = target: T1, T. brucei AdoMetDC/prozyme (Trypanosoma brucei brucei, UniProt P50244); experiment: biochemical
T1 sequence (P50244 86-370 limits assumed): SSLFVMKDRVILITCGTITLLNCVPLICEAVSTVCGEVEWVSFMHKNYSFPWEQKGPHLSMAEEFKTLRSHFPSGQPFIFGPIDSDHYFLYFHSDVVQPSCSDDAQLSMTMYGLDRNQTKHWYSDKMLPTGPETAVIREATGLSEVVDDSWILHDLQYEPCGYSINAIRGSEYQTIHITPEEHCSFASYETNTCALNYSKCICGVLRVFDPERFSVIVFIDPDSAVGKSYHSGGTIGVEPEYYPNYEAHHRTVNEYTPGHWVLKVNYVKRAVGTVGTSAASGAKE

[5] = Metabolic stability in hepatic microsomes; type: in vitro ADME, male CD-1 mouse and mixed-gender human
[6] = target: T2, TbAdoMetDC (Trypanosoma brucei brucei, UniProt P50244); experiment: Inhibition modality: substrate titrations, Lineweaver–Burk analysis; type: biochemical; conditions: substrate titrations at four inhibitor concentrations
T2 sequence (P50244 86-370 limits assumed): T1 sequence (P50244 86-370 limits assumed)
In short: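 Recombinant T. brucei AdoMetDC/prozyme heterodimer. Product (decarboxylated AdoMet) formation was measured across varied S-adenosyl-L-methionine concentrations at four test-compound concentrations. Product was quantified by RapidFire–mass spectrometry. Final DMSO in enzyme assays was 2%. Substrate titrations were analysed by double-reciprocal Lineweaver–Burk plot to assign inhibition modality.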

[7] = target: T2, TbAdoMetDC; experiment: Rapid dilution assay for reversibility of inhibition; type: biochemical; conditions: 30 min with 36 μM inhibitor, then 100-fold dilution; pH 7.2
In short: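 Recombinant T. brucei AdoMetDC/prozyme was pre-equilibrated with test compound for 30 min. It was then diluted 100-fold, to a non-inhibitory level, into reaction buffer containing 50 μM S-adenosyl-L-methionine (~Km) to start the reaction. Aliquots were quenched every 5 min, and decarboxylated AdoMet was quantified by RapidFire–MS. Progress curves were compared with a vehicle control.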

[8] = tested on: MDCKII-hMDR1 monolayer cells; experiment: MDCKII-hMDR1 monolayer BBB permeability assay ± Pgp inhibitor GF120918; type: in vitro ADME

Row | SMILES | EC50 [1] [µM] | further results
1 | Cc1cc(Nc2cc(Cl)cc(Cl)c2)ncn1 [Compound 23, N-(3,5-Dichlorophenyl)-6-methylpyrimidin-4-amine] | 27 | prozyme protein level vs vehicle-only control [2]: vehicle-only levels of the prozyme protein
2 | Cc1cc(Nc2cc(Br)cc(Br)c2)nc(N)n1 [Compound 44, N^4-(3,5-Dibromophenyl)-6-methylpyrimidine-2,4-diamine] | 4.8 | selectivity ratio (HsIC50/TbIC50) [3]: exceeded 100
3 | Nc1nc(Cl)cc(Nc2cc(Cl)cc(Cl)c2)n1 [Compound 13] | 8.9 | prozyme protein level vs vehicle-only control [2]: vehicle-only levels of the prozyme protein
4 | Nc1nccc(Nc2cc(Cl)cc(Cl)c2)n1 [Compound 8] | 9.9 | prozyme protein level vs vehicle-only control [2]: induced prozyme above the vehicle-only control levels
5 | C=CCOc1cc(Br)cc(Nc2cc(C)nc(N)n2)c1 [Compound 41, N^4-(3-(Allyloxy)-5-bromophenyl)-6-methylpyrimidine-2,4-diamine] | 4.4 | 
6 | Cc1cc(C)cc(Nc2cc(C)nc(N)n2)c1 [Compound 52, N^4-(3,5-Dimethylphenyl)-6-methylpyrimidine-2,4-diamine] | 19 | 
7 | CSc1cccc(Nc2cc(C)nc(N)n2)c1 [Compound 58] | > 25 | 
8 | Cc1nc(N)nc(Nc2cc(Cl)cc(Cl)c2)c1C [Compound 16] | 17 | 
9 | Cc1cc(Nc2cc(Br)c(F)c(Br)c2)nc(N)n1 [Compound 63, N^4-(3,5-Dibromo-4-fluorophenyl)-6-methylpyrimidine-2,4-diamine] | 4.6 | 
10 | Cc1cc(Nc2cccc(Br)c2)nc(N)n1 [Compound 56] | 22 | 
11 | Cc1cc(Nc2cc(Br)cc(OCC(C)C)c2)nc(N)n1 [Compound 43, N^4-(3-Bromo-5-isobutoxyphenyl)-6-methylpyrimidine-2,4-diamine] | 4.4 | 
12 | Cc1cc(Nc2cc(Cl)cc(-c3ccc(F)cc3)c2)nc(N)n1 [Compound 91, N^4-(5-Chloro-4′-fluoro-[1,1′-biphenyl]-3-yl)-6-methylpyrimidine-2,4-diamine] | 1.6 | 
13 | Cc1cc(Nc2cc(Cl)c(N3CCCCC3)c(Cl)c2)nc(N)n1 [Compound 71, N^4-(3,5-Dichloro-4-(piperidin-1-yl)phenyl)-6-methylpyrimidine-2,4-diamine] | 2.1 | 
14 | Cc1ccc(-c2cc(Cl)cc(Nc3cc(C)nc(N)n3)c2)cc1 [Compound 94, N^4-(5-Chloro-4′-methyl-[1,1′-biphenyl]-3-yl)-6-methylpyrimidine-2,4-diamine] | 4.3 | 
15 | Cc1cc(Nc2cc(Cl)cc(-c3ccc(N(C)C)cc3)c2)nc(N)n1 [Compound 100, N^4-(5-Chloro-4′-(dimethylamino)-[1,1′-biphenyl]-3-yl)-6-methylpyrimidine-2,4-diamine] | 5 | 
16 | Cc1cc(Nc2cc(Cl)cc(Br)c2)nc(N)n1 [Compound 32, N^4-(3-Bromo-5-chlorophenyl)-6-methylpyrimidine-2,4-diamine] | 4.7 | 
17 | Cc1cc(Nc2ccccc2)nc(N)n1 [Compound 59] | > 25 | 
18 | Cc1cc(Nc2cc(Cl)cc(-c3ccc(C(F)(F)F)cc3)c2)nc(N)n1 [Compound 95, N^4-(5-Chloro-4′-(trifluoromethyl)-[1,1′-biphenyl]-3-yl)-6-methylpyrimidine-2,4-diamine] | 2 | 
19 | Cc1cc(Nc2cc(Cl)cc(-c3ccc4ccccc4c3)c2)nc(N)n1 [Compound 107, N^4-(3-Chloro-5-(naphthalen-2-yl)phenyl)-6-methylpyrimidine-2,4-diamine] | 1.7 | 
20 | Cc1cc(Nc2cccc(F)c2)nc(N)n1 [Compound 57] | > 25 | 
21 | CCc1cc(Nc2cc(C)nc(N)n2)cc(-c2ccc(F)cc2)c1 [Compound 118, N^4-(5-Ethyl-4′-fluoro-[1,1′-biphenyl]-3-yl)-6-methylpyrimidine-2,4-diamine] | 1.3 | 
22 | Cc1cc(Nc2cc(C(C)(C)C)cc(C(C)(C)C)c2)nc(N)n1 [Compound 53, N^4-(3,5-Di-tert-butylphenyl)-6-methylpyrimidine-2,4-diamine] | 4.1 | 
23 | CSc1ccccc1Nc1cc(C)nc(N)n1 [Compound 78] | > 25 | 

Row | SMILES | EC50 [1] [µM] | further results
24 | Cc1cc(Nc2cc(Cl)c(N3CCOCC3)c(Cl)c2)nc(N)n1 [Compound 70, N^4-(3,5-Dichloro-4-morpholinophenyl)-6-methylpyrimidine-2,4-diamine] | 18 | 
25 | CCCCOc1cc(Br)cc(Nc2cc(C)nc(N)n2)c1 [Compound 42, N^4-(3-Bromo-5-butoxyphenyl)-6-methylpyrimidine-2,4-diamine] | 1.9 | 
26 | Cc1cc(Nc2ccc(-c3cc(Cl)cc(Cl)c3)cc2)nc(N)n1 [Compound 89, N^4-(3′,5′-Dichloro-[1,1′-biphenyl]-4-yl)-6-methylpyrimidine-2,4-diamine] | 1 | 
27 | Cc1cc(Nc2cc(Cl)c(N(C)C)c(Cl)c2)nc(N)n1 [Compound 69, N^4-(3,5-Dichloro-4-(dimethylamino)phenyl)-6-methylpyrimidine-2,4-diamine] | 5.8 | 
28 | CCc1cc(Nc2cc(Cl)cc(Cl)c2)nc(N)n1 [Compound 9] | 4.7 | 
29 | Cc1cc(Nc2cc(Cl)cc(-c3ccc(-c4ccccc4)cc3)c2)nc(N)n1 [Compound 99, N^4-(5-Chloro-[1,1′:4′,1″-terphenyl]-3-yl)-6-methylpyrimidine-2,4-diamine] | 0.91 | 
30 | Cc1cc(Sc2cc(Cl)cc(Cl)c2)nc(N)n1 [Compound 29, 4-((3,5-Dichlorophenyl)thio)-6-methylpyrimidin-2-amine] | > 25 | 
31 | Cc1cc(Nc2cccc(Cl)c2)nc(N)n1 [Compound 55, N^4-(3-Chlorophenyl)-6-methylpyrimidine-2,4-diamine] | 42 | 
32 | Cc1cc(Nc2cc(Cl)c(Oc3ccccc3)c(Cl)c2)nc(N)n1 [Compound 66, N^4-(3,5-Dichloro-4-phenoxyphenyl)-6-methylpyrimidine-2,4-diamine] | 1.1 | 
33 | Nc1cc(Nc2cc(Cl)cc(Cl)c2)ccn1 [Compound 21, N^4-(3,5-Dichlorophenyl)pyridine-2,4-diamine] | 11 | IC50 ([4]; Tb IC50, pH 7.2, mean, triplicate, 95% CI in parentheses): 29 µM
34 | Cc1cc(Nc2cc(Cl)cc(-c3cncnc3)c2)nc(N)n1 [Compound 117, N^4-(3-Chloro-5-(pyrimidin-5-yl)phenyl)-6-methylpyrimidine-2,4-diamine] | 58 | 
35 | Cc1cc(Nc2cc(Cl)cc(-c3ccc4c(c3)OCO4)c2)nc(N)n1 [Compound 109, N^4-(3-(Benzo[d][1,3]dioxol-5-yl)-5-chlorophenyl)-6-methylpyrimidine-2,4-diamine] | 2.3 | 
36 | Cc1cc(Nc2cc(S(C)(=O)=O)cc(S(C)(=O)=O)c2)nc(N)n1 [Compound 45, N^4-(3,5-Bis(methylsulfonyl)phenyl)-6-methylpyrimidine-2,4-diamine] | > 100 | 
37 | Nc1nc(Nc2cc(Cl)cc(Cl)c2)cc(-c2ccccc2)n1 [Compound 11] | 7.2 | 
38 | Cc1cc(Nc2cc(Cl)cc(-c3cc4ccccc4o3)c2)nc(N)n1 [Compound 112, N^4-(3-(Benzofuran-2-yl)-5-chlorophenyl)-6-methylpyrimidine-2,4-diamine] | 1.4 | 
39 | Cc1cc(Nc2cc(Cl)cc(-c3ccccc3Cl)c2)nc(N)n1 [Compound 101, N^4-(2′,5-Dichloro-[1,1′-biphenyl]-3-yl)-6-methylpyrimidine-2,4-diamine] | 8.5 | 
40 | Nc1ccnc(Nc2cc(Cl)cc(Cl)c2)c1 [Compound 18, N^2-(3,5-Dichlorophenyl)pyridine-2,4-diamine] | 38 | 
41 | Cc1cc(Nc2cc(-c3ccccc3)cc(-c3ccccc3)c2)nc(N)n1 [Compound 50, N^4-([1,1′:3′,1″-Terphenyl]-5′-yl)-6-methylpyrimidine-2,4-diamine] | 1.5 | 
42 | Cc1cc(Nc2cc(Cl)cc(-c3cc4ccccc4c4ccccc34)c2)nc(N)n1 [Compound 108, N^4-(3-Chloro-5-(phenanthren-9-yl)phenyl)-6-methylpyrimidine-2,4-diamine] | 1.8 | 
43 | Nc1nc(Nc2cc(Cl)cc(Cl)c2)cc(N2CCOCC2)n1 [Compound 12] | 13 | 
44 | Cc1cc(Nc2cc(Cl)cc(Cl)c2)nc(N)n1 [Compound 7] | 5.6 | metabolic stability [5]: poor metabolic stability; IC90 ([4]; pH 7.2, read-out: IC90 for TbAdoMetDC): ~36 µM; modality of inhibition [6]: competitive inhibition; recovery of enzyme activity after dilution of inhibitor (reversibility) [7]: fully recovered; Pgp-mediated efflux substrate [8]: not a substrate of Pgp-mediated efflux; prozyme protein level vs vehicle-only control [2]: induced prozyme above the vehicle-only control levels
45 | Cc1cc(Nc2cc(Cl)cc(-c3ccc4nonc4c3)c2)nc(N)n1 [Compound 110, N^4-(3-(Benzo[c][1,2,5]oxadiazol-5-yl)-5-chlorophenyl)-6-methylpyrimidine-2,4-diamine] | 0.57 | 
